Results as given in ChEMBL document CHEMBL3046604, “Synthesis and fungistatic activity of new groups of 2,4-dihydroxythiobenzoyl derivatives against phytopathogenic fungi” (J Agric Food Chem, 2003).
Activity calls are given as the source filed them. The calls are words filed in the database; no cut-off is given here.

How the values were obtained:
[1] = Lipophilicity, log K of the compound in methanol-water mixture by HPLC; assay type: physicochemical
Procedure, shortened: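 Reversed-phase HPLC on a Hypersil BDS C18 column (5 µm, 150 × 4.6 mm) with UV detection at 320 nm. Samples were dissolved in methanol. Mobile phase was methanol at varying volume fractions in 10 mM acetate buffer pH 4, run at 1 mL/min and room temperature. Dead time was taken from injection of acetone dissolved in water.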

Blumeria graminis [2] = assay: Fungistatic activity against Blumeria graminis infested wheat seedling assessed as inhibition of fungal infection at 500 ug/ml applied as spray after 7 to 14 days under green house conditions relative to control; assay type: functional
Procedure, shortened: (§1)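 Greenhouse test on healthy wheat seedlings with Erysiphe graminis. At the well-developed first-leaf stage, plants were sprayed with compound solution at 1000 or 500 µg/mL, 10 mL of solution per treatment, with three repeats in 9 cm paraffin cups.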

Blumeria graminis [3] = assay: Fungistatic activity against Blumeria graminis infested wheat seedling assessed as inhibition of fungal infection at 1000 ug/ml applied as spray after 7 to 14 days under green house conditions relative to control; assay type: functional; procedure, shortened: as §1
Phytophthora cactorum [4] = assay: Fungistatic activity against Phytophthora cactorum assessed as mycelial growth inhibition at 20 ug/ml after 4 to 8 days relative to control; assay type: functional; settings: for inhibition of growth at 20 µg/mL: read-out: GI
Procedure, shortened: (§2)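 Compound solutions or suspensions were diluted into PDA agar to final 200 or 20 µg/mL and poured into Petri dishes. Once the agar set, mycelium-covered agar disks of the fungus were placed at three sites on the surface. Linear colony growth was measured after 4-8 days, depending on the culture. Inhibition J = [(C − T)/C] × 100 versus untreated control, reported on a four-degree scale.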

Phytophthora cactorum [5] = assay: Fungistatic activity against Phytophthora cactorum assessed as mycelial growth inhibition at 200 ug/ml after 4 to 8 days relative to control; assay type: functional; settings: for inhibition of growth at 200 µg/mL: read-out: GI; procedure, shortened: as §2
Fusarium culmorum [6] = assay: Fungistatic activity against Fusarium culmorum assessed as mycelial growth inhibition at 20 ug/ml after 4 to 8 days relative to control; assay type: functional; settings: for inhibition of growth at 20 µg/mL: read-out: GI; procedure, shortened: as §2
Fusarium culmorum [7] = assay: Fungistatic activity against Fusarium culmorum assessed as mycelial growth inhibition at 200 ug/ml after 4 to 8 days relative to control; assay type: functional; settings: for inhibition of growth at 200 µg/mL: read-out: GI; procedure, shortened: as §2
Rhizoctonia solani [8] = assay: Fungistatic activity against Rhizoctonia solani assessed as mycelial growth inhibition at 20 ug/ml after 4 to 8 days relative to control; assay type: functional; settings: for inhibition of growth at 20 µg/mL: read-out: GI; procedure, shortened: as §2
Rhizoctonia solani [9] = assay: Fungistatic activity against Rhizoctonia solani assessed as mycelial growth inhibition at 200 ug/ml after 4 to 8 days relative to control; assay type: functional; settings: for inhibition of growth at 200 µg/mL: read-out: GI; procedure, shortened: as §2
Botrytis cinerea [10] = assay: Fungistatic activity against Botryotinia fuckeliana assessed as mycelial growth inhibition at 20 ug/ml after 4 to 8 days relative to control; assay type: functional; settings: read-out: GI; procedure, shortened: as §2
Alternaria alternata [11] = assay: Fungistatic activity against Alternaria alternata assessed as mycelial growth inhibition at 20 ug/ml after 4 to 8 days relative to control; assay type: functional; settings: read-out: GI; procedure, shortened: as §2
Botrytis cinerea [12] = assay: Fungistatic activity against Botryotinia fuckeliana assessed as mycelial growth inhibition at 200 ug/ml after 4 to 8 days relative to control; assay type: functional; settings: read-out: GI; procedure, shortened: as §2
Alternaria alternata [13] = assay: Fungistatic activity against Alternaria alternata assessed as mycelial growth inhibition at 200 ug/ml after 4 to 8 days relative to control; assay type: functional; settings: read-out: GI; procedure, shortened: as §2

| log K [1] | Structure (SMILES) | inhibition at 500 µg/mL (Blumeria graminis [2]) | inhibition at 1000 µg/mL (Blumeria graminis [3]) | inhibition of growth at 20 µg/mL (Phytophthora cactorum [4]) | inhibition of growth at 200 µg/mL (Phytophthora cactorum [5]) | inhibition of growth at 20 µg/mL (Fusarium culmorum [6]) | inhibition of growth at 200 µg/mL (Fusarium culmorum [7]) | inhibition of growth at 20 µg/mL (Rhizoctonia solani [8]) | inhibition of growth at 200 µg/mL (Rhizoctonia solani [9]) | inhibition of growth at 20 µg/mL (Botrytis cinerea [10]) | inhibition of growth at 20 µg/mL (Alternaria alternata [11]) | inhibition of growth at 200 µg/mL (Botrytis cinerea [12]) | inhibition of growth at 200 µg/mL (Alternaria alternata [13]) | growth inhibition (GI) (Phytophthora cactorum [4]) | growth inhibition (GI) (Phytophthora cactorum [5]) | growth inhibition (GI) (Fusarium culmorum [6]) | growth inhibition (GI) (Fusarium culmorum [7]) | growth inhibition (GI) (Rhizoctonia solani [8]) | growth inhibition (GI) (Rhizoctonia solani [9]) |
| --- | --- | --- | --- | --- | --- | --- | --- | --- | --- | --- | --- | --- | --- | --- | --- | --- | --- | --- | --- |
| 0.405 | O=C(O)c1cc2cc(OCc3ccccc3)ccc2n1C(=S)c1ccc(O)cc1O | 0% | 21% | 0% | 41% | 0% | 21% | 0% | 0% | 0% | 0% | 0% | 21% | – | – | – | – | – | – |
| -0.37 | O=C(Nc1ccccc1)c1ccccc1NC(=S)c1ccc(O)cc1O | 0% | 41% | 0% | 61% | 0% | 61% | 21% | 61% | 0% | 0% | 41% | 61% | – | – | – | – | – | – |
| 0.228 | Oc1ccc(C(=S)NNc2nncc3ccccc23)c(O)c1 | – | – | – | – | – | – | – | – | – | – | – | – | – | – | – | – | – | – |
| 0.229 | Oc1ccc(C(=S)NNC(=S)Nc2cccc(Cl)c2)c(O)c1 | 0% | 0% | 0% | 61% | 0% | 0% | 0% | 0% | 0% | 0% | 0% | 0% | – | – | – | – | – | – |
| 0.103 | COc1ccc(COC(=O)NNC(=S)c2ccc(O)cc2O)cc1 | – | – | – | – | – | – | – | – | – | – | – | – | – | – | – | – | – | – |
| -0.29 | O=C(CC(=O)c1ccc(NC(=S)c2ccc(O)cc2O)cc1)Nc1ccccc1Cl | – | – | – | – | – | – | – | – | – | – | – | – | – | – | – | – | – | – |

The next lines start with the compound.

| Structure (SMILES) | log K [1] | inhibition at 500 µg/mL (Blumeria graminis [2]) | inhibition at 1000 µg/mL (Blumeria graminis [3]) | inhibition of growth at 20 µg/mL (Phytophthora cactorum [4]) | inhibition of growth at 200 µg/mL (Phytophthora cactorum [5]) | inhibition of growth at 20 µg/mL (Fusarium culmorum [6]) | inhibition of growth at 200 µg/mL (Fusarium culmorum [7]) | inhibition of growth at 20 µg/mL (Rhizoctonia solani [8]) | inhibition of growth at 200 µg/mL (Rhizoctonia solani [9]) | inhibition of growth at 20 µg/mL (Botrytis cinerea [10]) | inhibition of growth at 20 µg/mL (Alternaria alternata [11]) | inhibition of growth at 200 µg/mL (Botrytis cinerea [12]) | inhibition of growth at 200 µg/mL (Alternaria alternata [13]) | growth inhibition (GI) (Phytophthora cactorum [4]) | growth inhibition (GI) (Phytophthora cactorum [5]) | growth inhibition (GI) (Fusarium culmorum [6]) | growth inhibition (GI) (Fusarium culmorum [7]) | growth inhibition (GI) (Rhizoctonia solani [8]) | growth inhibition (GI) (Rhizoctonia solani [9]) |
| --- | --- | --- | --- | --- | --- | --- | --- | --- | --- | --- | --- | --- | --- | --- | --- | --- | --- | --- | --- |
| CCOC(=O)c1c(C)csc1NC(=S)c1ccc(O)cc1O | -0.28 | – | – | – | – | – | – | – | – | – | – | – | – | – | – | – | – | – | – |
| CCOc1ccc(C(=O)NNC(=S)c2ccc(O)cc2O)cc1 | 0.352 | – | – | – | – | – | – | – | – | – | – | – | – | – | – | – | – | – | – |
| Oc1ccc(C(=S)Nc2cc(C(F)(F)F)ccc2N2CCOCC2)c(O)c1 | 0.035 | 0% | 0% | 0% | 41% | 0% | 21% | 0% | 0% | 0% | 0% | 21% | 21% | – | – | – | – | – | – |
| CC12CC1(C)C(=O)N(c1cc(Cl)cc(Cl)c1)C2=O (stereo not given) [PROCYMIDONE] | – | – | – | – | – | – | – | – | – | 81% | 81% | 81% | 81% | inactive | inactive | inactive | inactive | inactive | inactive |
| Oc1ccc(C(=S)NNC(=S)Nc2ccc(F)cc2)c(O)c1 | 0.24 | 0% | 0% | 0% | 0% | 0% | 0% | 0% | 0% | 0% | 0% | 0% | 21% | – | – | – | – | – | – |
